The nature of the series: Toxicity liver stage against HepG2, at 10uM. It counts as cell-based. Details: test concentration 10 uM, cell line HepG2-A16-CD81EGFP. To be noted: human, HepG2-A16-CD81EGFP cells; read-out: INHIBITION
An outline of the steps:
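Uninfected HepG2-A16-CD81EGFP cells, 3 × 10^3 per well, 1536-well, plated on prespotted compound at 10 μM final, parasite-free screening media added to match infected plates; puromycin 10 μM positive, DMSO 0.5% negative; run in parallel with 48 h PbLuc assay at 37 °C, 5% CO2; viability by CellTiter-Glo luminescence, normalized to controls.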
Regarding `c1cncc(O[C@H]2COCCN(Cc3c[nH]c4ccccc34)C2)c1`, the cytotoxicity at 10 µM is 0.208%.
In the case of `O=C(O)CCCC(=O)N1CCC(c2noc3cc(F)ccc23)CC1`, the cytotoxicity at 10 µM is -4.66%.
On to `CC(C)NC(=O)N(Cc1cc(O)nc2ccccc12)C(C)C`, for which the cytotoxicity at 10 µM is 0.266%.
For `O=C(NCCc1cccc(F)c1)C1(n2cnnn2)CCCCC1` the value was 1.04%; for `C[C@H]1C[C@H]2CN(C(=O)C3=CCCC3)CC[C@H]2O1`, 3.76%; for `Cn1nccc1-c1nc2c(cc1C(=O)O)CCN(CC1CC1)CC2`, -119%.
Take `O=C(NCC1CC1)[C@@H]1C[C@@H]2CCN(Cc3ccoc3)C[C@@H]2O1`: the cytotoxicity at 10 µM was -2.65%.
Turning to `CCN1C[C@@H]2CN(C(=O)c3ccsc3)C[C@@H]2C1=O`, the cytotoxicity at 10 µM is -6.57%.
`O=C(O)c1ccc2[nH]cc(CN3CCOCC3)c2c1`: the cytotoxicity at 10 µM was -9.48%.
Regarding `Cc1ccc(-c2csc(N)c2C#N)cc1`, the cytotoxicity at 10 µM is -1.61%.
With `COc1nn(C)c2c1CCCN(C(=O)c1ccccc1)C2`, the cytotoxicity at 10 µM is -9.76%.
In the case of `C[C@H]1C[C@H]2CN(C(=O)c3ccncn3)CC[C@H]2O1`, the cytotoxicity at 10 µM was -20.9%.
Regarding `Cc1nc(NCc2ccc(F)cc2)cc(C(=O)N2CCOCC2)n1`, the cytotoxicity at 10 µM was -9.14%.
For `CCCNC(=O)c1cnc(N(C)C)nc1COC`, the cytotoxicity at 10 µM is 3.17%.
Take `Cc1ccccc1C(=O)N1CCOC(c2ncc(CN(C)C)[nH]2)C1` (stereo unspecified): the cytotoxicity at 10 µM was 0.53%.
`CCOC(=O)NCC(=O)Nc1nc2ccccc2n1C(C)(C)C`: the cytotoxicity at 10 µM is -4.62%.
As for `CN(CCSc1nncn1C(C)(C)C)c1ccccc1`, the cytotoxicity at 10 µM was 24%.
In the case of `Cn1ccc(C(=O)Nc2cccc(-c3ccc4c(c3)CCO4)n2)cc1=O`, the cytotoxicity at 10 µM was -1.26%.
As for `CCNC(=O)c1ccc(NC2CCOC3(CCCCC3)C2)nn1` (stereo unspecified), the cytotoxicity at 10 µM was -3%.
As for `O=C(NC1CC1)c1ccc(SCc2cscn2)cc1`, the cytotoxicity at 10 µM is 1.26%.
As for `CC(CNS(N)(=O)=O)Oc1ccc(Cl)cc1` (stereo unspecified), the cytotoxicity at 10 µM was -5.37%.
With `Cc1cc(OCCC(=O)Nc2cccc(F)c2)nnc1C`, the cytotoxicity at 10 µM is -2.32%.
Take `CCc1ccc(NC(C(N)=O)c2ccc(F)cc2)cc1` (stereo unspecified): the cytotoxicity at 10 µM was found to be 2.27%.
Turning to `O=C(CNC(=O)c1ccccc1Cl)Nc1nccs1`, the cytotoxicity at 10 µM was -3.09%.
With `CCn1ccnc1S(=O)(=O)Cc1c(C)cc(C)c(C(C)=O)c1C`, the cytotoxicity at 10 µM was 8.5%.
With `CN(C)C(=O)c1cccc(CCNS(C)(=O)=O)c1`, the cytotoxicity at 10 µM was -6.46%.
For `O=C(NC1CCCCC1)NC1CCCc2c1cnn2CCO` (stereo unspecified) the value was 8.39%; for `CC(C)CCNC(=O)c1cccnc1Oc1cccnc1`, -0.379%; for `COc1ccnc(N2CCN(C(=O)c3cnc(C4CC4)s3)CC2)n1`, -5.35%.
Then `Cc1noc(CN(CCc2ccco2)Cc2cccc(C#N)c2)n1`, with 3.04%; and `CC(C)(C)OC(=O)N1CCC(C(=O)NCc2ccccc2)C1` (stereo unspecified), with 17.7%; and `CCN1CC(C(=O)NC(C)(C)C(=O)OC)CC1=O` (stereo unspecified), with -143%.
Then `CC(C)C(=O)N1CCC(NC2CCSCC2)C1` (stereo unspecified), with -3.54%.
In the case of `CC(C)(C)NC(=O)Cn1cc(C(N)=O)c(-c2ccccc2)n1`, the cytotoxicity at 10 µM was -12.8%.
Then `CCN(CC)Cc1ccccc1NC(=O)N(C)Cc1ccccc1O`, with -1.57%; and `NC(=O)C(Nc1cccc(CO)c1)c1ccc(Br)cc1` (stereo unspecified), with 9.17%; and `COC(=O)NC1(C(=O)Nc2ccc(-c3cc[nH]n3)cc2)CCCC1`, with -11.2%.
Consider `Cc1cc(NS(=O)(=O)CC2CCCCO2)ccc1F` (stereo unspecified), for which the cytotoxicity at 10 µM was -11.7%.
Consider `Cc1cc(CNC(=O)N2CCOC(c3ccccc3Cl)C2)no1` (stereo unspecified), for which the cytotoxicity at 10 µM is 0.658%.
For `CC(C)Cn1ccnc1CNC(=O)N1CCCC1CN1CCOCC1` (stereo unspecified) the value was -6.29%; for `Cc1cc(C2CCCN2S(=O)(=O)c2cnn(C)c2)on1` (stereo unspecified), -5.22%; for `CCc1nc(C2CCCN2c2ncc(C(F)(F)F)cc2Cl)no1` (stereo unspecified), 5.64%.
Then `COC(=O)CNC(=O)C1(NC(=O)c2ccc3[nH]ncc3c2)CCCC1`, with -2.23%; and `CC(C)(C(=O)NCc1n[nH]c(=O)[nH]1)c1ccc(F)cc1`, with 7.52%; and `CC(O)CN1CCN(C(=O)c2cn(-c3ccccc3Cl)nn2)CC1` (stereo unspecified), with 0.361%.
For `O=C(O)c1csc(S(=O)(=O)N2CCCc3ccc(F)cc32)c1`, the cytotoxicity at 10 µM worked out at 16.6%.
Then `CS(=O)(=O)c1ccc(OCCNCc2ccc(F)cc2F)cc1`, with -8.25%; and `O=C(Nc1ccccc1)N1CC(C(=O)N2CCCC2)C2(CCOCC2)C1` (stereo unspecified), with -82.4%.
With `Cc1ccc(S(=O)(=O)N2CCC3(CC(C(=O)NCC(C)C)=NO3)C2)cc1` (stereo unspecified), the cytotoxicity at 10 µM is -0.819%.
As for `Cn1cc(-c2cnc(N3CCOCC3)nc2)cc1C(=O)N1CCOCC1`, the cytotoxicity at 10 µM is 9.8%.
As to `COc1ccccc1OCCCn1c(C)c(C)oc1=O`, the cytotoxicity at 10 µM is 0.129%.
`O=C(c1ccc(Cl)cc1)N1CCC2(CC1)C(=O)Nc1ccccc12`: the cytotoxicity at 10 µM was -145%.
Regarding `CCc1cc(NC2CCOCC2)n2nc(C)c(C)c2n1`, the cytotoxicity at 10 µM was determined as 0.551%.
In the case of `CCc1nc(C)c(-c2nccn2CC2CCCCO2)[nH]1` (stereo unspecified), the cytotoxicity at 10 µM came out at 3.98%.
For `CCNc1ccnc(NC2CCN(CC(N)=O)CC2)n1`, the cytotoxicity at 10 µM is -15.7%.
With `Cn1ncnc1-c1ccnc(NCc2ccccn2)n1`, the cytotoxicity at 10 µM is -2.46%.
Turning to `CCC[C@H]1CN(S(C)(=O)=O)C[C@@H]1NC(=O)CCCn1ccnc1`, the cytotoxicity at 10 µM was 4.47%.
Turning to `Cc1cc(=O)c2ccccc2n1CC1CCCN(C)C1` (stereo unspecified), the cytotoxicity at 10 µM is -5.82%.
Then `Cc1cc(CN2CCC(CNC(=O)c3ccc(C#N)cc3)C2)[nH]n1` (stereo unspecified), with -138%.
Turning to `COc1cc(-c2nc(C3CC3)nn2-c2ccnc(C)c2)nc(OC)n1`, the cytotoxicity at 10 µM came out at 2.64%.
With `CCC[C@@H]1CN(Cc2c[nH]c(CC3CCCC3)n2)C[C@H]1C(=O)O`, the cytotoxicity at 10 µM was 4.86%.
On to `CCCc1cc(C(=O)N(Cc2cccnc2)C2CCCCC2)[nH]n1`, for which the cytotoxicity at 10 µM was -11.2%.
For `Cc1csc2c(N3CCNC(C(=O)N4CCCC4)C3)ncnc12` (stereo unspecified) the value was -5.6%; for `O=C(CC(F)(F)F)N1CCc2[nH]nc(-c3ccc4c(c3)OCO4)c2C1`, -149%; for `O=C(CC[C@@H]1CCCN2CCCC[C@H]12)N1CCC(c2nnc[nH]2)CC1`, 2.61%.
For `CC(=O)N1CCCCC1c1ncnn1-c1ccc2nc(C)sc2c1` (stereo unspecified), the cytotoxicity at 10 µM was -12%.
For the compound `CN(CCc1cn[nH]c1)C(=O)C1CC(=O)N(Cc2cccnc2)C1` (stereo unspecified), the cytotoxicity at 10 µM was -0.812%.
For the compound `Cc1ccc2cc(C3(O)CCN(C(=O)CN4CCCC4)CC3)ccc2n1`, the cytotoxicity at 10 µM stood at 2.57%.
As to `COc1ccc(C2CC(=O)Nc3c2cnn3C2CCCC2)cc1` (stereo unspecified), the cytotoxicity at 10 µM was -9.41%.
Then `CCCn1ncc2c(C(=O)Nc3cnn(CC)c3C)cc(C3CC3)nc21`, with -0.842%; and `COC1CCN(C(=O)CCn2cccn2)CC1`, with -13.4%; and `Cc1nc(C)n(CC2CCCN2CCCc2nc3ccccc3o2)n1` (stereo unspecified), with -8.58%.
Then `Cn1cnc(S(=O)(=O)NCCCN2CCCC2)c1Cl`, with -11.6%; and `Cc1cc(C2CCCN2Cc2cc(=O)n(C)c(=O)n2C)no1` (stereo unspecified), with -20.6%.
For `Cc1csc(N2CCN(C(=O)C3(C#N)CCCC3)CC2)n1`, the cytotoxicity at 10 µM is -12.6%.
In the case of `CCNC(=O)NC(=O)CNc1cc(C#N)ccc1OCC`, the cytotoxicity at 10 µM is -19.7%.
Consider `CN(Cc1ccc(O)cc1)C(=O)NCc1nnc2n1CCCCC2`, for which the cytotoxicity at 10 µM is -11.1%.
For the compound `COc1ccc(-c2nc(CN3CCc4cnc(C)nc4C3)no2)cc1`, the cytotoxicity at 10 µM was -7.1%.
Regarding `CCn1cnnc1CNC(=O)NC(c1cccs1)C1CCCC1` (stereo unspecified), the cytotoxicity at 10 µM was -11.2%.
For the compound `O=C(NCCCn1nc2ccccn2c1=O)NCc1ccccc1`, the cytotoxicity at 10 µM was -16.1%.
In the case of `COc1ccc(OCCC(=O)N2CCCC2Cn2cccn2)cc1` (stereo unspecified), the cytotoxicity at 10 µM was -39%.
Take `CCc1csc(C2CCCN(C(=O)c3ccc4[nH]nnc4c3)C2)n1` (stereo unspecified): the cytotoxicity at 10 µM is -17.1%.
With `CN(Cc1ccco1)C(=O)CN1CCCC1Cn1cccn1` (stereo unspecified), the cytotoxicity at 10 µM turned out to be 1.55%.
`CCn1cnnc1CNC(=O)c1cc(Cl)ccc1OC`: the cytotoxicity at 10 µM turned out to be 5.87%.
For `O=C(Nc1cccnc1)[C@@H]1COC[C@H]2CN(C3CCCC3)C[C@H]21`, the cytotoxicity at 10 µM came to 5.74%.
In the case of `CCN1C[C@H]2[C@@H](C1)N(C(=O)Cc1ccsc1)CC[C@H]2OC`, the cytotoxicity at 10 µM amounted to 6.8%.
For the compound `CCN1CCN(C)C(=O)C12CCN(Cc1ccsc1)CC2`, the cytotoxicity at 10 µM was found to be 1.14%.
With `c1ncn(Cc2cn3c(n2)CN(CC2CCCCC2)CC3)n1`, the cytotoxicity at 10 µM was -123%.
Turning to `O=C(c1cocn1)N1CC[C@H]2OCC[C@@]2(COc2ncccc2F)C1`, the cytotoxicity at 10 µM was -127%.
Turning to `c1cc(CN2Cc3nccn3CC(Cn3cncn3)C2)ccn1` (stereo unspecified), the cytotoxicity at 10 µM was -134%.
Regarding `CN(C)C(=O)COC[C@]12COC[C@H]1CN(Cc1ccccc1)C2`, the cytotoxicity at 10 µM was -5.78%.
For `CN(C)C(=O)N1C[C@H]2CCC[C@@]2(COc2ccccn2)C1` the value was 3.24%; for `CN1[C@@H](C(=O)NCC2CC2)C[C@@H]2CN(Cc3ccsc3)C[C@@H]21`, -4.04%; for `CSc1ncc(C(=O)N2C[C@@H]3CC[C@H]2CN(S(=O)(=O)N(C)C)C3)cn1`, 0.0773%.
Consider `CC(=O)N1C[C@H]2CC[C@@H](C1)N(S(=O)(=O)c1ccc(F)cc1Cl)C2`, for which the cytotoxicity at 10 µM was -0.756%.
As to `CC(C)CS(=O)(=O)N1C[C@@H]2C[C@H](C(=O)Nc3cccnc3)[C@H](C1)O2`, the cytotoxicity at 10 µM is -1.55%.

The values above are taken from ChEMBL document CHEMBL4513216, “Probing the Open Global Health Chemical Diversity Library for Multistage-Active Starting Points for Next-Generation Antimalarials” (ACS Infect Dis, 2020).
